What was measured:
Format in all cases: functional, cell-based
A549 = experiment: Cytotoxicity against human A549 cells assessed as total cell protein after 48 hrs by SRB assay; conditions: A549, 48 h
In short: (§1)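 Cells kept in RPMI-1640 with 2 mM glutamine, 10% FBS, penicillin/streptomycin, 37 °C, 5% CO2. Seeded 5000 cells/well, grown 24 h, then serial dilutions from 10 mM DMSO stocks added in medium (final DMSO 0.5%), triplicate, 48 h. TCA fixation at 4 °C for 1 h, 0.4% SRB stain, dye solubilized in 10 mM Tris pH 10.4, OD 515 nm. IC50 by nonlinear regression of % control viability vs log concentration; experiments repeated at least twice.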

[1] = Cytotoxicity against human CNE2 cells assessed as total cell protein after 48 hrs by SRB assay; conditions: CNE-2, 48 h; in short: as §1
HepG2 = experiment: Cytotoxicity against human HepG2 cells assessed as total cell protein after 48 hrs by SRB assay; conditions: HepG2, 48 h; in short: as §1
SW480 = experiment: Cytotoxicity against human SW480 cells assessed as total cell protein after 48 hrs by SRB assay; conditions: SW480, 48 h; in short: as §1
MCF7 = experiment: Cytotoxicity against human MCF7 cells assessed as total cell protein after 48 hrs by SRB assay; conditions: MCF7, 48 h; in short: as §1

| SMILES | IC50 (A549) [µM] | IC50 [1] [µM] | IC50 (HepG2) [µM] | IC50 (SW480) [µM] | IC50 (MCF7) [µM] |
| --- | --- | --- | --- | --- | --- |
| COc1ccc(/C=C/C(=O)c2cccc(Br)c2)cc1OC | 9.43 |  |  |  |  |
| COc1ccc(OC)c(/C=C/C(=O)c2ccc(N)c(-c3ccc(F)cc3)c2)c1 | 7.04 | 6.71 | 4.01 | 7.83 | 8.92 |
| O=C(/C=C/c1cccc(-c2ccc(F)cc2)c1)c1ccc(F)cc1 | 12.2 | 7.39 | 12.3 | 13.5 | 14.1 |
| O=C(/C=C/c1ccc(Cl)cc1)c1cccc(-c2cccc(F)c2)c1 | 15.4 | 9.06 | 10.4 | 16.9 | 18.2 |
| COc1ccc(/C=C/C(=O)c2cccc(-c3cccc(F)c3)c2)cc1 | 2.44 | 0.74 | 1.72 | 4.51 | 3.08 |
| COc1cc(/C=C/C(=O)c2cccc(-c3cccc(F)c3)c2)ccc1O | 9.9 | 5.69 | 6.83 | 6.74 | 14.2 |
| COc1ccccc1/C=C/C(=O)c1cccc(-c2cccc(F)c2)c1 | 15.5 | 10.4 | 15.4 | 16.6 | 18.9 |
| COc1ccc(/C=C/C(=O)c2cccc(-c3ccc(F)cc3)c2)cc1 | 11.2 | 5.55 | 5.65 | 8.35 | 16.4 |
| COc1ccc(/C=C/C(=O)c2ccc(NC(C)=O)c(-c3ccc(F)cc3)c2)cc1OC | 7.38 | 2.74 | 5.63 | 5.35 | 15 |
| COc1ccc(/C=C/C(=O)c2cccc(-c3ccc(F)nc3)c2)cc1O | 2.06 |  |  |  |  |
| COc1cc(/C=C/C(=O)c2ccc(N)c(-c3ccc(F)cc3)c2)cc(Br)c1O | > 50 | 25.5 | 4.73 | 22.9 | 40.5 |
| Nc1ccc(C(=O)/C=C/c2ccc(O)c(F)c2)cc1-c1ccc(F)cc1 | 24.5 | 18.1 | 11.7 | 31.7 | 18.3 |
| O=C(/C=C/c1ccc(Br)cc1)c1cccc(-c2cccc(F)c2)c1 | 19.8 | 10.5 | 9.92 | 18.2 | 18.3 |
| COc1ccc(/C=C/C(=O)c2ccc(N)c(-c3ccc(F)cc3)c2)cc1OC | 8.63 | 3.51 | 3.78 | 6.64 | 15 |
| O=C(/C=C/c1cccc(Br)c1)c1cccc(-c2cccc(F)c2)c1 | 9.12 | 6.55 | 6.98 | 8.61 | 12.7 |
| COc1cc(/C=C/C(=O)c2ccc(N)c(-c3ccc(F)cc3)c2)cc(OC)c1OC | 6.07 | 4.6 | 4.21 | 6.12 | 9.03 |
| COc1ccc(/C=C/C(=O)c2cccc(-c3ccc(F)cc3)c2)cc1OC | 11.8 | 5.55 | 5.37 | 6.49 | 11.6 |

| SMILES | IC50 (A549) [µM] | IC50 [1] [µM] | IC50 (HepG2) [µM] | IC50 (SW480) [µM] | IC50 (MCF7) [µM] |
| --- | --- | --- | --- | --- | --- |
| COc1ccc(/C=C/C(=O)c2cccc(Br)c2)cc1 | 34.2 |  |  |  |  |
| O=C(/C=C/c1ccccc1Br)c1cccc(-c2cccc(F)c2)c1 | 12.4 | 8.91 | 12.8 | 14.8 | 20 |
| COc1ccc(/C=C/C(=O)c2cccc(Br)c2)cc1O | 5.88 |  |  |  |  |
| O=C(/C=C/c1cccc(-c2ccc(F)cc2)c1)c1ccc(O)cc1 | 8.36 | 5.51 | 5.12 | 12 | 10.8 |
| COc1ccc(/C=C/C(=O)c2ccc(N)c(-c3ccc(F)cc3)c2)cc1O | 0.94 |  |  |  |  |
| COc1ccc(-c2cc(C(=O)/C=C/c3cccc(OC)c3OC)ccc2N)cc1OC | 6.54 | 6.6 | 5.36 | 8.33 | 10.2 |
| COc1cccc(/C=C/C(=O)c2ccc(N)c(-c3ccc(F)cc3)c2)c1OC | 13.3 | 11.3 | 7.37 | 12.5 | 13.3 |
| COc1ccc(/C=C/C(=O)c2ccc(N)c(-c3ccc(F)cc3)c2)c(OC)c1 | 14.4 | 6.29 | 7.74 | 12.4 | 10.8 |
| COc1ccc(/C=C/C(=O)c2ccc(N)c(-c3ccc(F)cc3)c2)cc1 | 4.31 | 1.6 | 3.75 | 7.23 | 7.58 |
| COc1ccc(/C=C/C(=O)c2cccc(-c3cccc(F)c3)c2)cc1O | 0.5 |  |  |  |  |
| COc1cccc(/C=C/C(=O)c2cccc(-c3cccc(F)c3)c2)c1OC | 8.9 | 10 | 9.2 | 13.5 | 11.7 |
| COc1ccc(/C=C/C(=O)c2cccc(-c3cccc(F)c3)c2)cc1OC | 1.94 | 0.77 | 1.17 | 2.97 | 4.62 |
| COc1ccc(-c2cc(C(=O)/C=C/c3cc(OC)c(OC)c(OC)c3)ccc2N)cc1OC | 4.62 | 4.33 | 2.68 | 5.63 | 6.58 |
| COc1ccc(OC)c(/C=C/C(=O)c2ccc(N)c(-c3ccc(OC)c(OC)c3)c2)c1 | 6.2 | 6.59 | 2.1 | 6.49 | 6.33 |
| COc1ccc(/C=C/C(=O)c2ccc(N)c(-c3ccc(OC)c(OC)c3)c2)c(OC)c1 | 2.21 | 8.34 | 2.13 | 9.3 | 6.49 |
| COc1cc(/C=C/C(=O)c2ccc(N)c(-c3ccc(F)cc3)c2)ccc1O | 12.2 | 5.75 | 4.3 | 8.35 | 10.5 |
| COc1ccc(-c2cc(C(=O)/C=C/c3ccc(F)cc3)ccc2N)cc1OC | 18 | 7.93 | 8.96 | 14.7 | 19.4 |
